Columns and labels:
[1] = Biodistribution in rat thyroid was determined after 11 hours of intravenous administration of the compound; [125I]- is used as radioactive isotope; assay type: ADME, organism-based, Thyroid gland; conditions: in vivo
How it was run: (§1)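 Rats, three per group, under ether anaesthesia, received 10 μCi of [¹²⁵I]-labelled tracer in 0.2 mL saline into the femoral vein. They were killed by cardiac excision under ether at each time point. Organs were removed, weighed and counted. Percent dose per organ was calculated against counts of a 1% aliquot of the injected dose (100-fold diluted) counted at the same time.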

[2] = Regional brain distribution in rat cortex was determined after 6 hours of intravenous administration of the compound; [125I]- is used as radioactive isotope; assay type: ADME; conditions: in vivo
How it was run: (§2)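 Rats, three per group, injected with 10 μCi tracer in 0.2 mL saline via the femoral vein under ether anesthesia and killed by cardiac excision at the stated time. Cortex (frontal plus occipital), striatum, hippocampus, cerebellum and hypothalamus were dissected, weighed and gamma-counted. Values are % dose/g, calculated by comparison with counts of a 100-fold diluted aliquot of the injected dose.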

[3] = Biodistribution in rat lung was determined after 120 min of intravenous administration of the compound; [125I]- is used as radioactive isotope; assay type: ADME, organism-based; conditions: in vivo, 2 h
How it was run: (§3)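 Rats under ether anesthesia, three per group, received 10 μCi tracer in 0.2 mL saline into the femoral vein. They were killed by cardiac excision under ether at each time point. Organs were removed, weighed and counted. Percent dose per organ was calculated against a 1%-of-injected-dose standard counted at the same time.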

[4] = Biodistribution in rat heart was determined after 240 min of intravenous administration of the compound; [125I]- is used as radioactive isotope; assay type: ADME, organism-based; conditions: in vivo, 4 h; how it was run: as §3
[5] = Biodistribution in rat skin was determined after 24 hours of intravenous administration of the compound; [125I]- is used as radioactive isotope; assay type: ADME, organism-based, Zone of skin; conditions: in vivo; how it was run: as §1
[6] = Biodistribution in rat kidney was determined after 60 min of intravenous administration of the compound; [125I]- is used as radioactive isotope; assay type: ADME, organism-based; conditions: in vivo, 1 h; how it was run: as §3
[7] = Biodistribution in rat lung was determined after 2 min of intravenous administration of the compound; [125I]- is used as radioactive isotope; assay type: ADME, organism-based; conditions: in vivo; how it was run: as §3
[8] = Biodistribution in rat muscle was determined after 6 hours of intravenous administration of the compound; [125I]- is used as radioactive isotope; assay type: ADME, organism-based, Muscle tissue; conditions: in vivo; how it was run: as §1
[9] = Regional brain distribution in rat cerebellum was determined after 240 min of intravenous administration of the compound; [125I]- is used as radioactive isotope; assay type: ADME, tissue-based; conditions: in vivo, 4 h; how it was run: as §2
[10] = Regional brain distribution in rat hippocampus was determined after 120 min of intravenous administration of the compound; [125I]- is used as radioactive isotope; assay type: ADME, tissue-based; conditions: in vivo, 2 h; how it was run: as §2
[11] = Biodistribution in rat blood was determined after 30 min of intravenous administration of the compound; [125I]- is used as radioactive isotope; assay type: ADME, organism-based; conditions: in vivo, 0.5 h; how it was run: as §3
[12] = Biodistribution in rat skin was determined after 120 min of intravenous administration of the compound; [125I]- is used as radioactive isotope; assay type: ADME, organism-based, Zone of skin; conditions: in vivo, 2 h; how it was run: as §1
[13] = Regional brain distribution in rat hypothalamus was determined after 60 min of intravenous administration of the compound; [125I]- is used as radioactive isotope; assay type: ADME, tissue-based; conditions: in vivo, 1 h; how it was run: as §2
[14] = Distribution ratio in cortex and cerebellum was determined after 60 min of intravenous administration of the compound; [125I]- is used as radioactive isotope; assay type: ADME, tissue-based; conditions: rat, 1 h
How it was run: (§4)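 After femoral-vein injection of 10 μCi [¹²⁵I] tracer in 0.2 mL saline under ether anaesthesia (three rats per group), brain regions were dissected, weighed and counted: cortex (frontal plus occipital), hippocampus, hypothalamus and cerebellum. %dose/g was calculated against a diluted injected-dose standard. Ratio = (region − cerebellum)/cerebellum on a %dose/g basis, with cerebellum as the background region.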

[15] = Biodistribution in rat kidney was determined after 11 hours of intravenous administration of the compound; [125I]- is used as radioactive isotope; assay type: ADME, organism-based; conditions: in vivo; how it was run: as §3
[16] = Biodistribution in rat brain was determined after 60 min of intravenous administration of the compound; [125I]- is used as radioactive isotope; assay type: ADME, organism-based; conditions: in vivo, 1 h; how it was run: as §3
[17] = Biodistribution in rat thyroid was determined after 24 hours of intravenous administration of the compound; [125I]- is used as radioactive isotope; assay type: ADME, organism-based, Thyroid gland; conditions: in vivo; how it was run: as §1
[18] = Biodistribution in rat muscle was determined after 11 hours of intravenous administration of the compound; [125I]- is used as radioactive isotope; assay type: ADME, organism-based, Muscle tissue; conditions: in vivo; how it was run: as §1
[19] = Distribution ratio in cortex and cerebellum was determined after 30 min of intravenous administration of the compound; [125I]- is used as radioactive isotope; assay type: ADME, tissue-based; conditions: rat, 0.5 h; how it was run: as §4
[20] = Distribution ratio in hippocampus and cerebellum was determined after 6 hrs of intravenous administration of the compound; [125I]- is used as radioactive isotope; assay type: ADME, tissue-based; conditions: rat; how it was run: as §4
[21] = Biodistribution in rat skin was determined after 11 hours of intravenous administration of the compound; [125I]- is used as radioactive isotope; assay type: ADME, organism-based, Zone of skin; conditions: in vivo; how it was run: as §1
[22] = Distribution ratio in hypothalamus and cerebellum was determined after 2 min of intravenous administration of the compound; [125I]- is used as radioactive isotope; assay type: ADME, tissue-based; conditions: rat; how it was run: as §4
[23] = Biodistribution in rat spleen was determined after 30 min of intravenous administration of the compound; [125I]- is used as radioactive isotope; assay type: ADME, organism-based; conditions: in vivo, 0.5 h; how it was run: as §1
[24] = Biodistribution in rat thyroid was determined after 240 min of intravenous administration of the compound; [125I]- is used as radioactive isotope; assay type: ADME, organism-based, Thyroid gland; conditions: in vivo, 4 h; how it was run: as §1
[25] = Distribution ratio in hypothalamus and cerebellum was determined after 240 min of intravenous administration of the compound; [125I]- is used as radioactive isotope; assay type: ADME, tissue-based; conditions: rat, 4 h; how it was run: as §4
[26] = Biodistribution in rat liver was determined after 2 min of intravenous administration of the compound; [125I]- is used as radioactive isotope; assay type: ADME, organism-based; conditions: in vivo; how it was run: as §3
[27] = Biodistribution in rat kidney was determined after 2 min of intravenous administration of the compound; [125I]- is used as radioactive isotope; assay type: ADME, organism-based; conditions: in vivo; how it was run: as §3
[28] = Biodistribution in rat kidney was determined after 240 min of intravenous administration of the compound; [125I]- is used as radioactive isotope; assay type: ADME, organism-based; conditions: in vivo, 4 h; how it was run: as §3
[29] = Biodistribution in rat muscle was determined after 60 min of intravenous administration of the compound; [125I]- is used as radioactive isotope; assay type: ADME, organism-based, Muscle tissue; conditions: in vivo, 1 h; how it was run: as §1
[30] = molecular target: Sodium-dependent serotonin transporter (Homo sapiens, UniProt P31645); assay: Binding affinity for serotonin transporter expressed in […] cells; assay type: cell-based
Sodium-dependent serotonin transporter, sequence (P31645 whole entry): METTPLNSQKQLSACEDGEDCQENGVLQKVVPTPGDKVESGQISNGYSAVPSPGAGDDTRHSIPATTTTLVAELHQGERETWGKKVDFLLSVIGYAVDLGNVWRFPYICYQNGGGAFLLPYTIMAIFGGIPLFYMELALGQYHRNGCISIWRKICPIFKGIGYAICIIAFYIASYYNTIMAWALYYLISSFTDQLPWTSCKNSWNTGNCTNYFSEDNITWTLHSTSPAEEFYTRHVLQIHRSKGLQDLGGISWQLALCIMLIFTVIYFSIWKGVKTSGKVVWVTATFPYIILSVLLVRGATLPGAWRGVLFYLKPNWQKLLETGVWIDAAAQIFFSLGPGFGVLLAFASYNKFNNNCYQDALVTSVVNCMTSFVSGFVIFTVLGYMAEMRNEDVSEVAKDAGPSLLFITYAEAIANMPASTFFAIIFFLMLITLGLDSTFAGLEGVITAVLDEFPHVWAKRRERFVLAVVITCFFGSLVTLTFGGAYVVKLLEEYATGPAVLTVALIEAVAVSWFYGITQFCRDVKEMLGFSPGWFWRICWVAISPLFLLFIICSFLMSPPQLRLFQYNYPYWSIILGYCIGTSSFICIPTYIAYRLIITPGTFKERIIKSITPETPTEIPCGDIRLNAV
How it was run: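 Membranes from confluent pig kidney LLC-PK₁ cells stably expressing the respective transporter, homogenized and pelleted, 30–40 μg protein. Incubated with 0.4 nM [¹²⁵I]IPT or [¹²⁵I]IDAM and 8–10 competitor concentrations (10⁻¹⁰ to 10⁻⁵ M) in 50 mM Tris-HCl pH 7.4, 120 mM NaCl, 0.1% BSA, 1 h at room temperature. Nonspecific binding was defined with 10 μM CFT for IPT and 1 μM IDAM for IDAM. Filtration, gamma counting, nonlinear regression for Ki.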

[31] = Biodistribution in rat thyroid was determined after 30 min of intravenous administration of the compound; [125I]- is used as radioactive isotope; assay type: ADME, organism-based, Thyroid gland; conditions: in vivo, 0.5 h; how it was run: as §1
[32] = Distribution ratio in hippocampus and cerebellum was determined after 120 min of intravenous administration of the compound; [125I]- is used as radioactive isotope; assay type: ADME, tissue-based; conditions: rat, 2 h; how it was run: as §4
[33] = Regional brain distribution in rat striatum was determined after 24 hours of intravenous administration of the compound; [125I]- is used as radioactive isotope; assay type: ADME, tissue-based; conditions: in vivo; how it was run: as §2

SMILES: CN(C)Cc1ccccc1Oc1ccc(I)cc1N
- Dose [1]: 5.15%
- Dose/g [2]: 0.04%
- Dose [3]: 0.88%
- Dose [4]: 0.08%
- Dose [5]: 4.02%
- Dose [6]: 1.67%
- Dose [7]: 17.2%
- Dose [8]: 5.01%
- Dose/g [9]: 0.06%
- Dose/g [10]: 0.65%
- Dose [11]: 4.56%
- Dose [12]: 12.5%
- Dose/g [13]: 1.18%
- Dose/g [14]: 1.35%
- Dose [15]: 0.4%
- Dose [16]: 1.74%
- Dose [17]: 4.61%
- Dose [18]: 4.01%
- Dose/g [19]: 0.96%
- Dose/g [20]: 1.21%
- Dose [21]: 10.9%
- Dose/g [22]: 0.24%
- Dose [23]: 0.84%
- Dose [24]: 2.34%
- Dose/g [25]: 4.49%
- Dose [26]: 5.71%
- Dose [27]: 4.27%
- Dose [28]: 0.61%
- Dose [29]: 12.9%
- Ki [30]: 0.37 nM
- Dose [31]: 0.15%
- Dose/g [32]: 2.19%
- Dose/g [33]: 0.0039%
